Experimental data: the array DNA melting data of Ke et al. (doi:10.1101/2024.01.08.574731)

Experiments:
[1] = folding enthalpy; higher = less favourable; fluorescence melt of hairpins on a sequencing array, two-state fit; conditions: sodium 0.088 M
In short: (§1)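 Hairpins were imaged by Cy3 fluorescence on a sequenced MiSeq flow cell with annealed Cy3 and quencher oligos, in 50 mM Na-HEPES pH 8.0, 25 mM NaCl, in 2.5 °C steps up to 60 °C. Bootstrapped two-state fits of normalised signals gave melting temperature and folding enthalpy. Four replicates were combined by inverse variance, and fitted temperatures were raised by 9.35 °C to match UV melts.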

[2] = melting temperature; fluorescence melt of hairpins on a sequencing array, two-state fit, raised by 9.35 °C to match UV melts; conditions: sodium 0.088 M
In short: as §1

Row | Sequence | folding enthalpy [1] [kcal/mol] | Tm [2] [°C]
1 | ACGTTGAAAAACGT (((((....))))) | -20.2 | 47.1
2 | GCGTTAGTACGC ((((....)))) | -19.8 | 51.1
3 | GTGACTGGAAACAGTCGC (.(((((....))))).) | -30.6 | 56.2
4 | GCCGAAGGAAACCTCGGC (((((.(....).))))) | -34.6 | 54.6
5 | ATTACGAAAGTAAT (((((....))))) | -17.5 | 44.4
6 | GTTCAGCGAAAGCTTAAC (((.(((....))).))) | -30.2 | 40.9
7 | GGAGGCGAAAGCCCGTCC ((((((....)))..))) | -8.99 | 39.7
8 | GATCCTGATGAGGATC ((((((....)))))) | -31.9 | 51.1
9 | GCCATGGGAAACCATGAC (.(((((....))))).) | -19.5 | 41
10 | GATCATTCTGATGATC ((((((....)))))) | -39.7 | 49.5
11 | GCTGTGCGAAAGCAAGC (((.(((....)))))) | -21.5 | 51.8
12 | GTTAGCGGAAACGCCAAC (((.(((....))).))) | -17.3 | 37.4
13 | GATCCGTGTACGGATC ((((((....)))))) | -45 | 63.6
14 | GATCAGTCTGCTGATC ((((((....)))))) | -41.6 | 52.7
15 | GGTACAGCGAAAGCTACC (((..(((....)))))) | -16.4 | 38.1
16 | GTGACCGGAAACGATCAC ((((.((....)).)))) | -39.6 | 46.6
17 | GGCAGGGAAACCTGCC ((((((....)))))) | -30.2 | 69.3
18 | GGGGTGGGAAACCGTCCC (((..((....))..))) | -18.5 | 45.2
19 | GCCGGCGAAAGCCCTGGC ((((((....)))..))) | -16.2 | 56.6
20 | GCCAGACGAAAGTCGGGC (((.(((....))).))) | -34 | 68.6
21 | GGGCGGCGAAAGCCTCCC (((.(((....))).))) | -21.9 | 61.2
22 | GTAGCAGGAAACTGCTGC (.(((((....))))).) | -26.2 | 55.5
23 | GGGGATCGAAAGATGCCC (((.(((....))).))) | -48.8 | 59.4
24 | GGAGTCGAAAGACCTTCC ((((((....)))..))) | -22.5 | 40.6

Row | Sequence | folding enthalpy [1] [kcal/mol] | Tm [2] [°C]
25 | GGACTCGAAAGAGTTTCC ((((((....)))..))) | -13.8 | 36.8
26 | GATCCCAGGGGGATC ((((((...)))))) | -34.7 | 67
27 | GACGACGAAAGTCTTGTC ((((((....)))..))) | -16.2 | 40.3
28 | GAGCGACCGAAAGGTCTC (((..(((....)))))) | -10.2 | 33.1
29 | GGTTCGGGAAACCAAACC ((((.((....)).)))) | -30.3 | 40.4
30 | GATCTGCAGTCAGATC ((((((....)))))) | -34.5 | 49.2
31 | GATCCGTCTTCGGATC ((((((....)))))) | -40 | 59.4
32 | GTAGGCGAAAGCCTATAC ((((((....)))..))) | -9.56 | 45.2
33 | GGTACTGCGAAAGCAACC (((..(((....)))))) | -9.7 | 28.8
34 | GGTTGCGAAAGCATAACC ((((((....)))..))) | -20.5 | 45.9
35 | GACCTGGGAAACCAGATC ((.((((....)))).)) | -22.5 | 36.1
36 | GCCATCGAAAGATGGGGC ((((((....)))..))) | -12.8 | 54.4
37 | GGACTAGGAAACTAGTCC (((((((....))))))) | -44 | 61.5
38 | GTGCGCGAAAGCGCCCAC ((((((....)))..))) | -6.88 | 43.3
39 | GCAAAAGAAATTTTGC ((((((....)))))) | -25.9 | 46.3
40 | CGCTTGAAAAAGCG (((((....))))) | -23.3 | 58.2
41 | GTCGGACGAAAGTCGGAC (((.(((....))).))) | -32.3 | 58.5
42 | GATCCACGAATGGATC ((((((....)))))) | -34.4 | 48.1
43 | CGGGTGAAAACCCG (((((....))))) | -28.9 | 68.6
44 | GCCAGCGAAAGCTTCGGC ((((((....)))..))) | -23.7 | 47.8
45 | GTCGTACCGAAAGGTGAC (((..(((....)))))) | -18.6 | 42.8
46 | GGGCAGGGAAACTTGCCC (((((.(....).))))) | -47.7 | 55.9
47 | GTATTCGGAAACGAATGC (.(((((....))))).) | -29.1 | 48.6
48 | GCGGTGCCCGC ((((...)))) | -19.3 | 55.5

Row | Sequence | folding enthalpy [1] [kcal/mol] | Tm [2] [°C]
49 | GATCAACATATTGATC ((((((....)))))) | -30.2 | 42.6
50 | GGCCTAGGAAACTAGGCC (((((((....))))))) | -32.8 | 68.6
51 | GTGTGGGGAAACCCATGC (..((((....))))..) | -21.5 | 43.1
52 | GCTTTCGAAAGAAACAGC ((((((....)))..))) | -16.3 | 32.8
53 | GATCCTGGAGAGGATC ((((((....)))))) | -34.7 | 54
54 | GAACTGGGAAACCGGTTC ((((.((....)).)))) | -39.6 | 50.1
55 | GATCACAGCAGTGATC ((((((....)))))) | -40.3 | 59.5
56 | GCTCCGGGAAACCGGGGC ((.((((....)))).)) | -43 | 63.8
57 | GGCAACCGAAAGGTGCC (((.(((....)))))) | -33.6 | 66.4
58 | GCACCACGAAAGTGATGC (((.(((....))).))) | -36.5 | 55.7
59 | GATCTCCTGGAGATC ((((((...)))))) | -37.3 | 53.2
60 | TTTCCGAAAGGAAA (((((....))))) | -19 | 49.3
61 | GTAAGCCGAAAGGCGTAC (((.(((....))).))) | -14.1 | 54.4
62 | GGCTTTGGAAACAGAGCC ((((.((....)).)))) | -35.3 | 50.6
63 | GTGCAGCGAAAGCTACAC (((.(((....))).))) | -31 | 54.1
64 | GCGACCTATCGC ((((....)))) | -28.4 | 49.3
65 | CGCTGCGGAAACGCGCG (((.(((....)))))) | -27.1 | 60.8
66 | GCCGACCGAAAGGTGGC (((.(((....)))))) | -34 | 62
67 | GATCGAATGTCGATC ((((((...)))))) | -31.5 | 50.6
68 | GCAGAAGGAAACTTTTGC (((.(((....))).))) | -31.2 | 37
69 | GGGATTCCGAAAGGACCC (((..(((....)))))) | -16 | 40.3
70 | GGGCTAGAAATAGCCC ((((((....)))))) | -30.3 | 64
